Shown are actives, neighbours in structure and some others; about 2.7% of the full set was active somewhere.
PAFAH2 FP inh – PAFAH2 (human) inhibition | inhibition, % at 3.39 µM | AID 492956 | hit rate 0.99% among 340,000 | recombinant PAFAH2, FP-rhodamine activity probe, fluorescence polarization;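 active means inhibition above the mean over all tested compounds plus 3 SD, cut at about 30% in these data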;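 further: inhibitors block probe labeling of enzyme so polarization drops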
PAFAH1B3 inh – PAFAH1B3 (human) inhibition. recombinant PAFAH1B3, FP-rhodamine probe, fluorescence polarization. hit rate 0.28% among 340,000. AID 492972. Q15102. inhibition, % at 3.39 µM;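 active means inhibition above the screen-wide average of all tested compounds plus 3 SD, cut at about 25% in these data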
ARFGAP1 inh – rat ARFGAP1 inhibition; Q62848; Arfgap1-stimulated ARF1 GTP hydrolysis, GDP FP detection; inhibition, % at 16.5 µM; hit rate 0.26% among 360,000; AID 651572;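 active means inhibition above a per-plate limit, mean inhibition of low control wells plus 3 SD, cut at about 25% in these data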
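system = rat Arfgap1 catalytic domain, aa 1-136 | technique = FP, GDP Alexa 633 tracer displaced from anti-GDP antibody, 620/688 nm | compound = one concentration, 16.5 µM, DMSO 1.26% | medium = HEPES-based buffer, pH 7.5 | timing = compound-enzyme preincubation 20 min, reaction 120 min, detection 60 min, 25 °C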
PAFAH1B2 FP inh – PAFAH1B2 (human) inhibition. recombinant PAFAH1B2, FP-rhodamine activity probe, fluorescence polarization. AID 492953. inhibition, % at 3.39 µM. hit rate 1.2% among 340,000;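 active means inhibition above the mean of all tested compounds plus 3 SD, cut at about 24% in these data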
ASAP1 inh – blocks human ASAP1-stimulated Arf1 GTP hydrolysis; Q9ULH1; GDP FP detection; hit rate 0.19% among 360,000; inhibition, % at 16.5 µM; AID 624377; in the data active means inhibition above about 25%
Target sequence (Q9ULH1 325-724 limits assumed): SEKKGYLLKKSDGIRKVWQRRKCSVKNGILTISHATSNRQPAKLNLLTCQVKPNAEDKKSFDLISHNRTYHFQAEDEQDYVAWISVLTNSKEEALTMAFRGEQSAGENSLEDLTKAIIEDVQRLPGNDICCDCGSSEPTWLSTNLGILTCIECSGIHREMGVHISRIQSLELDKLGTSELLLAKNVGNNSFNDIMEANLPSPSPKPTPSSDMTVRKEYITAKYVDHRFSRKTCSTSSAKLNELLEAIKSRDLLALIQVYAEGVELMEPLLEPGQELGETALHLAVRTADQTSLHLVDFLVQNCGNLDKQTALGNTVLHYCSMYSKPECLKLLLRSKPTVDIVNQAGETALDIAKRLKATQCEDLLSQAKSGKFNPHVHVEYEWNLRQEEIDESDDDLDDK
pPAFAH FP inh – pPAFAH (human) enzyme inhibition; Q13093; recombinant pPAFAH, FP-rhodamine probe fluorescence polarization; inhibition, % at 3.39 µM; hit rate 1.5% among 330,000; AID 463082;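 active means inhibition above the mean inhibition across the screen plus 3 SD, cut at about 25% in these data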;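 further: inhibitors block binding of the rhodamine activity-based probe so polarization drops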
A number is an active result; – = inactive; · = no result given.

SMILES | PAFAH2 FP inh | PAFAH1B3 inh | ARFGAP1 inh | PAFAH1B2 FP inh | ASAP1 inh | pPAFAH FP inh
Cc1cc(NC(=O)COC(=O)CSCc2ccc(Cl)c(Cl)c2)no1 | – | – | – | – | – | 31
Cc1ccc2nc(-c3ccc(CN4CCC5(CC4)CNc4ccccc45)cc3)c(-c3ccccc3)nc2c1 | · | · | – | · | – | ·
COc1cc(/C=C(\C#N)c2nc(-c3cc4ccccc4oc3=O)cs2)ccc1O | – | – | – | – | – | –
COc1ccccc1OCC(=O)NNC(=O)c1cccs1 | – | – | – | – | – | –
CC1CCCCC1NC(=O)COC(=O)C12CC3CC(CC(Cl)(C3)C1)C2 (stereo not drawn) | 62 | – | – | 35 | – | –
CCC1(C)Cc2ccccc2-c2nc(NCCO)[nH]c(=O)c21 (stereo not drawn) | – | – | – | – | – | –
Cc1ccccc1NS(=O)(=O)c1ccc(OCC(=O)N2CCCC2)cc1 | – | – | – | – | – | –
COc1ccc(CN2CCN(c3cccc(C)c3C)CC2)cc1OC | – | – | 33.6 | – | – | –
Nc1nc2c(ncn2[C@@H]2O[C@H](C(=O)N[C@@H](Cc3ccccc3)C(=O)NCc3ccc4c(c3)OCO4)[C@@H](O)[C@H]2O)c(=O)[nH]1 | · | · | – | · | – | ·
Cc1ccc(SCC(=O)OCC(=O)NCCc2ccccc2)cc1 | – | – | – | 50 | – | 28
CC(C)(C)[C@H]1COC(=O)[C@@H](Cc2ccc(F)cc2)CC/C=C/C[C@@H](CC(=O)N[C@H](CO)Cc2ccccc2)C(=O)N1 | – | – | – | 30.5 | – | –
CCOc1ccc(OCCC(=O)OCC(=O)NC2CCCC2)cc1 | – | – | – | – | – | 30
S=C(c1ccccc1)N(c1ccccc1)c1ccccc1 | – | – | – | 38 | – | –
CCOC(=O)c1c(-n2c(C)cc(C=O)c2C)sc2c1CCCC2 | – | – | – | – | – | –
Cc1cccc(N2CCN(C(=O)N3CCCCC3)CC2)c1C | – | – | – | – | – | 28.5
CCCOc1ccc(N)cc1N | – | – | – | – | – | 26
O=C(OCC(=O)C12CC3CC(CC(C3)C1)C2)c1ccc(O)cc1 | 84 | – | – | 26 | – | –
CC(/C=C1\SC(=S)N(CCCC(=O)Nc2ccc(C(=O)O)c(O)c2)C1=O)=C\c1ccccc1 | · | · | · | · | · | 30.8
CC(C)(C)S(=O)N1C[C@@H]2CC(=O)C=C2[C@H]1CCO (stereo partly drawn) | · | · | – | · | – | ·
O=C1CCC/C=C\C[C@@H](CC(=O)N(CCO)Cc2ccccc2)C(=O)N2CCC[C@H]2CO1 | – | – | – | – | – | –
COc1ccc(NC(=O)CSc2nc3sc4c(c3c(=O)n2-c2ccc(OC)cc2)CCN(C)C4)cc1 | – | – | – | – | – | –
COc1cccc(CN(C)C(=O)[C@H]2O[C@@H](n3cnc4c(=O)[nH]c(N)nc43)[C@H](O)[C@@H]2O)c1 | · | · | – | · | – | ·
O=C(Cc1c[nH]c2ccccc12)N1CCN(S(=O)(=O)c2ccc(Cl)cc2)CC1 | – | – | – | – | – | ·
CCCc1cc(=O)[nH]c(SCC(=O)Nc2ccc(C)cc2)n1 | – | – | – | – | – | –
CCCCCCCCN1C(=O)[C@@H](CC(=O)N2CCN(C(=O)C3CC3)CC2)C[C@@]2(C(=O)OC)C1=C[C@H](C(C)(C)C)O[C@@H]2C | · | · | – | · | – | ·
SMILES | PAFAH2 FP inh | PAFAH1B3 inh | ARFGAP1 inh | PAFAH1B2 FP inh | ASAP1 inh | pPAFAH FP inh
COc1cccc(-c2cccc(NC(=O)C3CCN(CCCn4cccn4)CC3)c2)c1 | · | · | – | · | – | ·
C[C@@H]1C=CCCO[C@]12C(=O)N(Cc1ccc(Br)cc1)c1cccc(Br)c12 | · | · | – | · | – | ·
C[C@@H]1CN(C(=O)OC(C)(C)C)CCN1c1ccc(N2CCN(Cc3ccccc3)[C@@H](C)C2)c(C#N)c1 | · | · | – | · | – | ·
Oc1ccc(/C=N/NC(=S)Nc2cccnc2)cc1O | – | – | – | – | – | 33.1
Cc1cc(=O)[nH]c(SCC(=O)O)c1C#N | – | – | – | – | – | –
COc1ccc2[nH]cc(CCNC(=O)COc3cc(C)cc4oc(=O)cc(C)c34)c2c1 | – | – | – | 24.9 | – | –
COc1cccc2c1C(=O)c1c(O)c3c(c(O)c1C2=O)C[C@@](O)(C(C)=O)C[C@@H]3O[C@H]1C[C@H](N)[C@H](O)[C@H](C)O1 | 54 | 37 | – | 51 | – | ·
O=C1CCNc2ccc(-c3ccccc3)cc21 | – | – | – | – | – | –
Cc1nn(C)c(C(=O)Nc2ccn(C34CC5CC(CC(C5)C3)C4)n2)c1[N+](=O)[O-] | – | – | – | – | – | –
C/C(=N\NC(=O)c1ccc(C)cc1C)c1ccc2c(c1)OCO2 | – | – | – | – | – | –

Screening results deposited in PubChem by The Scripps Research Institute Molecular Screening Center.
